By inhibition is commonly meant the relative decrease from the control value, in per cent. As a reminder, the IC50 is the concentration that gives 50% inhibition.

From ChEMBL document CHEMBL3871293, “Discovery of novel DNA methyltransferase 3A inhibitors via structure-based virtual screening and biological assays” (Bioorg Med Chem Lett, 2017) come the findings set out here.

Activity calls are given as the source filed them. No cut-off for these calls is given here.

Assay [1] has as its target T1, DNA (cytosine-5)-methyltransferase 3A (Homo sapiens, UniProt Q9Y6K1). Kind of assay: Inhibition of N-terminal His6-tagged DNMT3A (623 to 908 residues) (unknown origin) expressed in Escherichia coli BL21 (DE3) coexpressing DNMT3L (160 to 386 C-terminal residues) (unknown origin) assessed as reduction in oligonucleosome methylation at 100 uM preincubated for 15 mins followed by addition of [3H]-SAM measured after 4 hrs by liquid scintillation counting method. An outline of the steps: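 DNMT3A/3L complex activity measured by radioactive methylation assay. Single-point screen at 100µM per compound, with sinefungin (a SAM competitor) run as the reference inhibitor.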

For assay [2], the target named is T1, DNA (cytosine-5)-methyltransferase 3A. Kind of assay: Inhibition of N-terminal His6-tagged DNMT3A (623 to 908 residues) (unknown origin) expressed in Escherichia coli BL21 (DE3) coexpressing DNMT3L (160 to 386 C-terminal residues) (unknown origin) assessed as reduction in oligonucleosome methylation preincubated for 15 mins followed by addition of [3H]-SAM measured after 4 hrs by liquid scintillation counting method. In a few lines:
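IC50 determined from a dose-response in the same radioactive methylation assay on DNMT3A/3L. Sinefungin served as the SAM-competitive reference inhibitor.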

A further assay relates to HeLa. Kind of assay: Growth inhibition of human HeLa cells at 12.5 to 200 uM measured after 4 days by AlamarBlue assay. The class given is functional, cell-based. (Alamar Blue is a resazurin reagent that responds to reducing activity.)
The next assay concerns Kasumi 1. Kind of assay: Growth inhibition of human Kasumi-1 cells at 12.5 to 200 uM measured after 48 hrs by AlamarBlue assay. The class given is functional, cell-based. In a few lines: (§1)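 AML cells were exposed to 12.5, 25, 50, 100 and 200µM for 48 hours before viability read-out: Kasumi-1, MV4-11 and THP-1.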
The test system of a further assay is THP-1. Kind of assay: Growth inhibition of human THP1 cells at 12.5 to 200 uM measured after 48 hrs by AlamarBlue assay. The class given is functional, cell-based. In a few lines: as §1
The test system of another assay is KG-1. Kind of assay: Growth inhibition of human KG1 cells at 12.5 to 200 uM measured after 72 hrs by AlamarBlue assay. The class given is functional, cell-based. An outline of the steps: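 KG-1 AML cells were treated at 12.5, 25, 50, 100 and 200µM, with viability read after 72 hours of exposure.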
For a further assay, the system named is MV4-11. Kind of assay: Growth inhibition of human MV4-11 cells at 12.5 to 200 uM measured after 48 hrs by AlamarBlue assay. The class given is functional, cell-based. In a few lines:
as §1

T1 sequence (Q9Y6K1 whole entry, looked up, the tested form may be a part): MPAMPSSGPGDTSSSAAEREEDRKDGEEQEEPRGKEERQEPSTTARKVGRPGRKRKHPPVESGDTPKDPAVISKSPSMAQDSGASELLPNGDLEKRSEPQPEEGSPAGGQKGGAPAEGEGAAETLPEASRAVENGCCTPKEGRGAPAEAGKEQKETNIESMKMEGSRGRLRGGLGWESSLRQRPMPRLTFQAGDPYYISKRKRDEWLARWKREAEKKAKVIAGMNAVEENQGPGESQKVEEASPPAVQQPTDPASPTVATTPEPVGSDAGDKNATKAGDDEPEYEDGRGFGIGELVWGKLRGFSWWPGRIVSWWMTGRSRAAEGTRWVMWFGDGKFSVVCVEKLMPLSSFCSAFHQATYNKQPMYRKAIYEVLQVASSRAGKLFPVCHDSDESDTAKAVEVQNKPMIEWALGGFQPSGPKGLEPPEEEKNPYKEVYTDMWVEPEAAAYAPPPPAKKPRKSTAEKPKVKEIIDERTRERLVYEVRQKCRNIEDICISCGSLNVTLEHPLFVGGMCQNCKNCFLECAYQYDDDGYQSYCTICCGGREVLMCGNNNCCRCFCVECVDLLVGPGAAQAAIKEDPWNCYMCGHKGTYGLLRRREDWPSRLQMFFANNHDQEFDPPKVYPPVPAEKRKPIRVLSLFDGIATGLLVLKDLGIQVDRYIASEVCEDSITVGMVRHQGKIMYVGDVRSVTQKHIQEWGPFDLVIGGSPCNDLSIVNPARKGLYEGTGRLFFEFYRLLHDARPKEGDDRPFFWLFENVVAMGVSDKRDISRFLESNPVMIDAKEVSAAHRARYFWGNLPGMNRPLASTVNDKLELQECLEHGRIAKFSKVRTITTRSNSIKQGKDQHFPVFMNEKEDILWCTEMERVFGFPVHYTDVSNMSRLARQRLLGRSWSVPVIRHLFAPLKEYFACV

As for `CCOc1ccccc1N1C(=O)c2ccc(C(=O)Nc3ccc(Br)cc3C(=O)O)cc2C1=O`, in assay [1], the inhibition worked out at 56%. With `O=C(Nc1ccc(Br)cc1C(=O)O)c1ccc2c(c1)C(=O)N(c1cc(Cl)ccc1C(=O)O)C2=O`, the IC50 in assay [2] is 41 µM. For the same compound, the “growth inhibition (GI)” value with HeLa, in the assay on Kasumi 1, with THP-1, in the assay with KG-1 and in the assay on MV4-11 was “Active” in each case. The inhibition in assay [1] was determined as 67%. `CCOc1ccc(NC(=O)c2ccc3c(c2)C(=O)N(c2ccccc2)C3=O)cc1`: in assay [1], the inhibition came out at 19%. As for `O=C(O)c1ccc(NC(=O)c2ccc3c(c2)C(=O)N(Cc2ccco2)C3=O)cc1`, the IC50 in assay [2] amounted to 64 µM. Also, the inhibition in assay [1] turned out to be 92%. On to `COc1ccc(N2C(=O)c3ccc(C(=O)Nc4ccccc4OC)cc3C2=O)cc1`, for which the inhibition in assay [1] is 4%. As for `CC(C)(C)N1C(=O)c2ccc(C(=O)Nc3ccc(C(=O)O)cc3)cc2C1=O`, in assay [1], the inhibition turned out to be 11%. Consider `COCCN1C(=O)c2ccc(C(=O)Nc3ccc(Br)cc3C(=O)O)cc2C1=O`, for which the inhibition in assay [1] is -8%. Take `Cc1cc(Br)ccc1NC(=O)c1ccc2c(c1)C(=O)N(CC(C)C)C2=O`: the inhibition in assay [1] stood at 8%. On to `COc1ccccc1N1C(=O)c2ccc(C(=O)Nc3ccccc3O)cc2C1=O`, for which the inhibition in assay [1] is 1%. Still for that read-out and setting: in the case of `COc1ccccc1NC(=O)c1ccc2c(c1)C(=O)N(Cc1ccco1)C2=O` it was 3%; in that of `O=C(Nc1ccccc1Cl)c1ccc2c(c1)C(=O)N(Cc1ccco1)C2=O`, 13%. On to `CC(c1ccccc1)N1C(=O)c2ccc(C(=O)Nc3ccc(Br)cc3C(=O)O)cc2C1=O` (configuration not stated), for which, in assay [2], the IC50 turned out to be 46.5 µM. Moreover, the “growth inhibition (GI)” value with HeLa, in the assay with Kasumi 1, in the assay on THP-1, with KG-1 and with MV4-11 was “Active” each time. Also, the inhibition result in assay [1] is “Active”. For the compound `Cc1ccc(O)c(NC(=O)c2ccc3c(c2)C(=O)N(Cc2cccnc2)C3=O)c1`, the inhibition in assay [1] was determined as 6%. The same measure, in the same setting: to `Cc1cc(O)ccc1NC(=O)c1ccc2c(c1)C(=O)N(Cc1cccnc1)C2=O` belongs 11%.
